Measurements taken from ChEMBL document CHEMBL3244362, “Photoaffinity labeling of the angiotensin II receptor. 3. Receptor inactivation with photolabile hormone analogues” (J Med Chem, 1979).
Active and inactive are the calls of the source. No cut-off for these calls is given here. Square brackets hold non-standard residues; d marks the D form. Peptide text beside a SMILES is read from it. Phe(4-NO2) = N[C@@H](Cc1ccc([N+](=O)[O-])cc1)C(=O)O; Phe(4-N3) = [N-]=[N+]=Nc1ccc(C[C@H](N)C(=O)O)cc1; Phe(4-N2+) = N#[N+]c1ccc(C[C@H](N)C(=O)O)cc1; Sar = CNCC(=O)O

Columns and labels:
Oryctolagus cuniculus [1] = organism: Oryctolagus cuniculus; experiment: Intrinsic activity at angiotensin 2 receptor in albino New Zealand rabbit aorta in absence of UV light; format: tissue-based
Procedure, shortened: (§1)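 Rabbit aortic strips were suspended in Krebs solution at 37 °C, gassed with 95% O2/5% CO2, at 2.0 g tension, and equilibrated 60–90 min with bath changes every 10–15 min. Isometric contraction was recorded by force transducer in the dark. PD2 is the −log agonist concentration giving half-maximal contraction. pA2 is the −log antagonist concentration reducing a double agonist dose to a single-dose response. αE is intrinsic activity.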

Oryctolagus cuniculus [2] = organism: Oryctolagus cuniculus; experiment: Agonist activity at angiotensin 2 receptor in albino New Zealand rabbit aorta in absence of UV light; format: tissue-based; procedure, shortened: as §1
Oryctolagus cuniculus [3] = organism: Oryctolagus cuniculus; experiment: Inactivation of angiotensin 2 receptor in albino New Zealand rabbit aorta assessed as relaxation of angiotensin-induced contraction at 0.2 uM treated for 180 mins followed by UV light exposed for 10 mins relative to control in presence of noradrenaline; format: tissue-based; design: scale not given: the % may be the effect or the level left
Procedure, shortened: (§2)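 Strips in Krebs at 37 °C (95% O2/5% CO2, 2.0 g tension) received AT 0.2 μM at 60 and 120 min. The control agonist was noradrenaline for aorta and serotonin for stomach. At 180 min, peptide plus (4'amino)Phe 0.6 mM was added; after 5 min at maximal contraction, strips were UV-irradiated (365 nm black light) for 10 min and washed. AT response at 280 min was expressed as % of nonirradiated references. At least seven experiments; mean ± SE.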

Oryctolagus cuniculus [4] = organism: Oryctolagus cuniculus; experiment: Inactivation of angiotensin 2 receptor in albino New Zealand rabbit aorta assessed as relaxation of angiotensin-induced contraction at 0.2 uM treated for 180 mins followed by UV light exposed for 10 mins relative to control in presence of [Leu8]-AT; format: tissue-based; design: scale not given: the % may be the effect or the level left
Procedure, shortened: (§3)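 Protection protocol: aortic strips in Krebs at 37 °C were given AT 0.2 μM at 60 and 120 min, then preincubated 15 min with [Leu8]AT 5 μM (final) before the photolabel plus (4'amino)Phe 0.6 mM. After 5 min at maximal contraction, strips were UV-irradiated 10 min and washed only after photolysis. Residual AT response at 280 min was expressed as % of nonirradiated, identically incubated references.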

Oryctolagus cuniculus [5] = organism: Oryctolagus cuniculus; experiment: Binding affinity to angiotensin 2 receptor in albino New Zealand rabbit aorta relative to [Sar1]AT in absence of UV light
Oryctolagus cuniculus [6] = organism: Oryctolagus cuniculus; experiment: Inactivation of angiotensin 2 receptor in albino New Zealand rabbit aorta assessed as relaxation of angiotensin-induced contraction at 10 uM treated for 180 mins followed by UV light exposed for 10 mins relative to control in presence of noradrenaline; format: tissue-based; design: scale not given: the % may be the effect or the level left; procedure, shortened: as §2
Oryctolagus cuniculus [7] = organism: Oryctolagus cuniculus; experiment: Inactivation of angiotensin 2 receptor in albino New Zealand rabbit aorta assessed as relaxation of angiotensin-induced contraction at 10 uM treated for 180 mins followed by UV light exposed for 10 mins relative to control in presence of [Leu8]-AT; format: tissue-based; design: scale not given: the % may be the effect or the level left; procedure, shortened: as §3
Oryctolagus cuniculus [8] = organism: Oryctolagus cuniculus; experiment: Inactivation of angiotensin 2 receptor in albino New Zealand rabbit aorta assessed as relaxation of angiotensin-induced contraction at 0.4 uM treated for 180 mins followed by UV light exposed for 10 mins relative to control in presence of noradrenaline; format: tissue-based; design: scale not given: the % may be the effect or the level left; procedure, shortened: as §2
Oryctolagus cuniculus [9] = organism: Oryctolagus cuniculus; experiment: Inactivation of angiotensin 2 receptor in albino New Zealand rabbit aorta assessed as relaxation of angiotensin-induced contraction at 5 uM treated for 180 mins followed by UV light exposed for 10 mins relative to control in presence of noradrenaline; format: tissue-based; design: scale not given: the % may be the effect or the level left; procedure, shortened: as §2
Oryctolagus cuniculus [10] = organism: Oryctolagus cuniculus; experiment: Inactivation of angiotensin 2 receptor in albino New Zealand rabbit aorta assessed as relaxation of angiotensin-induced contraction at 5 uM treated for 180 mins followed by UV light exposed for 10 mins relative to control in presence of [Leu8]-AT; format: tissue-based; design: scale not given: the % may be the effect or the level left; procedure, shortened: as §3
[11] = Antagonist activity at angiotensin 2 receptor in albino New Zealand rabbit aorta in absence of UV light; format: tissue-based, Oryctolagus cuniculus; procedure, shortened: as §1
[12] = biological target: T1, Angiotensin II receptor (Rattus norvegicus) (UniProt P29089+P25095+P35351); experiment: Inactivation of angiotensin 2 receptor in Wistar rat stomach assessed as relaxation of angiotensin-induced contraction at 1 uM treated for 180 mins followed by UV light exposed for 10 mins relative to control in presence of serotonin; procedure, shortened: as §2
Oryctolagus cuniculus [13] = organism: Oryctolagus cuniculus; experiment: Inactivation of angiotensin 2 receptor in albino New Zealand rabbit aorta assessed as relaxation of angiotensin-induced contraction at 0.4 uM treated for 180 mins followed by UV light exposed for 10 mins relative to control in presence of [Leu8]-AT; format: tissue-based; design: scale not given: the % may be the effect or the level left; procedure, shortened: as §3
[14] = biological target: T1, Angiotensin II receptor (Rattus norvegicus); experiment: Inactivation of angiotensin 2 receptor in Wistar rat aorta assessed as relaxation of angiotensin-induced contraction at 0.1 uM treated for 180 mins followed by UV light exposed for 10 mins relative to control in presence of noradrenaline; procedure, shortened: as §2

Compound	Intrinsic activity (Oryctolagus cuniculus [1])	pD2 (Oryctolagus cuniculus [2])	RBA (Oryctolagus cuniculus [5])	Activity (Oryctolagus cuniculus [6])	other results
CNCC(=O)N[C@@H](CCCNC(=N)N)C(=O)N[C@H](C(=O)N[C@@H](Cc1ccc(O)cc1)C(=O)N[C@H](C(=O)N[C@@H](Cc1cnc[nH]1)C(=O)N1CCC[C@H]1C(=O)N[C@@H](Cc1ccccc1)C(=O)O)C(C)C)C(C)C (H-[Sar]RVYVHPF-OH)	1	9.23			Activity (Oryctolagus cuniculus [3]): 100%; Activity (Oryctolagus cuniculus [4]): 100%
CNCC(=O)N[C@@H](CCCNC(=N)N)C(=O)N[C@H](C(=O)N[C@@H](Cc1ccc(N=[N+]=[N-])cc1)C(=O)N[C@H](C(=O)N[C@@H](Cc1cnc[nH]1)C(=O)N1CCC[C@H]1C(=O)N[C@@H](Cc1ccc(N=[N+]=[N-])cc1)C(=O)O)C(C)C)C(C)C (H-[Sar]RV[Phe(4-N3)]VHP[Phe(4-N3)]-OH)	0.8	6.12	0.07%	100%	Activity (Oryctolagus cuniculus [7]): 92%
CNCC(=O)N[C@@H](CCCNC(=N)N)C(=O)N[C@H](C(=O)N[C@@H](Cc1ccc([N+]#N)cc1)C(=O)N[C@H](C(=O)N[C@@H](Cc1cnc[nH]1)C(=O)N1CCC[C@H]1C(=O)N[C@@H](Cc1ccc([N+]#N)cc1)C(=O)O)C(C)C)C(C)C (H-[Sar]RV[Phe(4-N2+)]VHP[Phe(4-N2+)]-OH)	1	7.36	1.3%		
CNCC(=O)N[C@@H](CCCNC(=N)N)C(=O)N[C@H](C(=O)N[C@@H](Cc1ccc(O)cc1)C(=O)N[C@H](C(=O)N[C@@H](Cc1cnc[nH]1)C(=O)N1CCC[C@H]1C(=O)N[C@@H](Cc1ccc([N+](=O)[O-])cc1)C(=O)O)C(C)C)C(C)C	0.46	9.07	69%		Activity (Oryctolagus cuniculus [8]): 95%
CNCC(=O)N[C@@H](CCCNC(=N)N)C(=O)N[C@H](C(=O)N[C@@H](Cc1ccc(N=[N+]=[N-])cc1)C(=O)N[C@H](C(=O)N[C@@H](Cc1cnc[nH]1)C(=O)N1CCC[C@H]1C(=O)N[C@@H](Cc1ccccc1)C(=O)O)C(C)C)C(C)C (H-[Sar]RV[Phe(4-N3)]VHPF-OH)	0.75	6.65	0.26%		Activity (Oryctolagus cuniculus [9]): 98%; Activity (Oryctolagus cuniculus [10]): 64%
CNCC(=O)N[C@@H](CCCNC(=N)N)C(=O)N[C@H](C(=O)N[C@@H](Cc1ccc([N+]#N)cc1)C(=O)N[C@H](C(=O)N[C@@H](Cc1cnc[nH]1)C(=O)N1CCC[C@H]1C(=O)N[C@@H](Cc1ccccc1)C(=O)O)C(C)C)C(C)C (H-[Sar]RV[Phe(4-N2+)]VHPF-OH)	1	7.05	0.66%		
CNCC(=O)N[C@@H](CCCNC(=N)N)C(=O)N[C@H](C(=O)N[C@@H](Cc1ccc([N+](=O)[O-])cc1)C(=O)N[C@H](C(=O)N[C@@H](Cc1cnc[nH]1)C(=O)N1CCC[C@H]1C(=O)N[C@@H](Cc1ccccc1)C(=O)O)C(C)C)C(C)C (H-[Sar]RV[Phe(4-NO2)]VHPF-OH)	0	< 5	0%	105%	pA2 [11]: < 5; Activity (Oryctolagus cuniculus [7]): 102%; inhibition [12]: inactive
CNCC(=O)N[C@@H](CCCNC(=N)N)C(=O)N[C@H](C(=O)N[C@@H](Cc1ccc(O)cc1)C(=O)N[C@H](C(=O)N[C@@H](Cc1cnc[nH]1)C(=O)N1CCC[C@H]1C(=O)N[C@@H](Cc1ccc([N+]#N)cc1)C(=O)O)C(C)C)C(C)C	1	8.33	13%		Activity (Oryctolagus cuniculus [9]): 78%; Activity (Oryctolagus cuniculus [10]): 72%
CNCC(=O)N[C@@H](CCCNC(=N)N)C(=O)N[C@H](C(=O)N[C@@H](Cc1ccc([N+](=O)[O-])cc1)C(=O)N[C@H](C(=O)N[C@@H](Cc1cnc[nH]1)C(=O)N1CCC[C@H]1C(=O)N[C@@H](Cc1ccc([N+](=O)[O-])cc1)C(=O)O)C(C)C)C(C)C (H-[Sar]RV[Phe(4-NO2)]VHP[Phe(4-NO2)]-OH)	0.5	6.02	0.06%	99%	
CNCC(=O)N[C@@H](CCCNC(=N)N)C(=O)N[C@H](C(=O)N[C@@H](Cc1ccc(O)cc1)C(=O)N[C@H](C(=O)N[C@@H](Cc1cnc[nH]1)C(=O)N1CCC[C@H]1C(=O)N[C@@H](Cc1ccc(N=[N+]=[N-])cc1)C(=O)O)C(C)C)C(C)C	1	8.72	31%		Activity (Oryctolagus cuniculus [8]): 100%; Activity (Oryctolagus cuniculus [13]): 103%; inhibition [14]: Active
